Experimental findings from ChEMBL document CHEMBL1157953, “Antiviral flavans from the leaves of Pithecellobium clypearia” (J Nat Prod, 2006) are described below.

Series [1] in a line: Cytotoxicity against MDCK cells after 3 days by MTT reduction assay. The class given is cell-based, Canis lupus familiaris. The settings on record: dog. Summed up: (§1)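 Serial sample dilutions (from 40 mg/mL DMSO stock; top test concentration 1000 µg/mL in maintenance medium, 1% FBS with gentamicin) added in triplicate to confluent monolayers, 37 °C, 5% CO2. After 3 days MTT added for 3 h; formazan dissolved in DMSO, OD read at 540 and 690 nm. CC50 = concentration reducing viable cells to 50% of medium control.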
Background: Tetrazolium assays rely on reduction of a dye to a coloured formazan, in cell work by metabolically active cells.

Series [2] has as its system Respiratory syncytial virus. In words: Antiviral activity against RSV Long in human Hep2 cells assessed as reduction of virus induced cytopathic effect. The class given is functional, organism-based. To be noted: HEp-2. Summed up:
(§2)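 CPE reduction assay: confluent monolayers received 0.1 mL of 100 TCID50 virus simultaneously with 0.1 mL of serial 2-fold sample dilutions. Samples were dissolved in DMSO, then diluted into maintenance medium (MEM, 1% FBS, gentamicin, L-glutamine). Incubation at 37 °C, 5% CO2 for 4-6 days. CPE was scored 0-4 against virus and cell controls. IC50 is the concentration halving CPE, estimated from plots.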
(In general: Cytopathic effects are the visible damage that an infection or toxin causes in cultured cells.)

Series [3] can be described thus: Selectivity index, CC50 for human Hep2 cells to IC50 for RSV Long. The class given is functional, HEp-2. Summed up: (§3)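 SI = CC50/IC50. CC50 came from an MTT assay: confluent monolayers were exposed in triplicate to sample dilutions for 3 days, then MTT was added for 3 h, formazan was dissolved in DMSO, and OD was read at 540/690 nm. CC50 is the concentration cutting viable cells to 50% of control. IC50 came from the CPE reduction assay in the matching cell line.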

Series [4] is described as follows: Selectivity index, CC50 for african green monkey Vero cells to IC50 for HSV1 15577. Type of series: functional. The essentials:
as §3

Series [5] relates to Coxsackievirus B3. The series is described as follows: Antiviral activity against Cox B3 virus in human Hep2 cells assessed as reduction of virus induced cytopathic effect. To be noted: Enterovirus B, HEp-2. Type of series: functional, organism-based. The essentials:
as §2

A short description of series [6]: Selectivity index, CC50 for human Hep2 cells to IC50 for Cox B3 virus. The class given is functional, HEp-2. Summed up: as §3
Series [7] can be described thus: Cytotoxicity against african green monkey Vero cells after 3 days by MTT reduction assay. Type of series: cell-based. The settings on record: chlorocebus sabaeus. The essentials: as §1
Series [8] concerns Human alphaherpesvirus 1. The series is described as follows: Antiviral activity against HSV1 15577 in african green monkey Vero cells assessed as reduction of virus induced cytopathic effect. The class given is functional, organism-based. To be noted: Human alphaherpesvirus 1, Vero. Summed up: as §2
Series [9] is described as follows: Cytotoxicity against human Hep2 cells after 3 days by MTT reduction assay. The class given is cell-based, HEp-2. Summed up: as §1
Series [10] is described as follows: Selectivity index, CC50 for MDCK cells to IC50 for influenza A virus H1N1 A/NWS/33. The class given is functional. The essentials: as §3

In brackets after ≈: the same amount, converted by molar mass.

The CC50 is the concentration at which the toxic effect on the cells reaches its halfway point. In general, IC50 refers to the concentration that inhibits the measured activity by half.

Consider `O=C(Oc1cc(O)c2c(c1)OC(c1cc(O)c(O)c(O)c1)CC2)c1cc(O)c(O)c(O)c1` (stereo not drawn), for which the CC50 at 72 h was 110 µg/mL (≈ 249 µM) in series [1], 120 µg/mL (≈ 271 µM) in [7] and 95 µg/mL (≈ 215 µM) in [9]. In addition, the MNTC at 72 h in [1] (read-out: MNCC) came to 62.5 µg/mL; in series [7] (read-out: MNCC) it was 31.3 µg/mL; in series [9] (read-out: MNCC), 25 µg/mL. The IC50 in [2] is 5 µg/mL (≈ 11.3 µM); in [5], 12.5 µg/mL (≈ 28.3 µM); in series [8], 30 µg/mL (≈ 67.8 µM). In addition, the “Ratio CC50/IC50” value turned out to be 19 in [3], 4 in series [4], 7.6 in [6] and 7 in series [10].

As to `Nc1nc2c(ncn2COCCO)c(=O)[nH]1` [ACYCLOVIR], the “Ratio CC50/IC50” value in [4] is reported as more than 2000. Besides, the IC50 in [5] amounted to 25 µg/mL (≈ 111 µM); in series [8] it was 0.25 µg/mL (≈ 1.11 µM). Further, the CC50 at 72 h in [7] is more than 500 µg/mL.

For `NC(=O)c1ncn([C@@H]2O[C@H](CO)[C@@H](O)[C@H]2O)n1` [RIBAVIRIN], the concentration for half-maximal inhibition (IC50) in series [2] is 3 µg/mL (≈ 12.3 µM).
